SR-BI HDL uptake = blocks mouse SR-BI lipid uptake from DiI-HDL | Q61009 | inhibition, % at 12.5 µM | hit rate 0.96% among 320,000 | ldlA[mSR-BI] CHO cells, DiI-HDL uptake fluorescence, 3 h;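 active = mean replicate inhibition of at least 70% and a set share of replicates each scoring 70 or more; inconclusive = meets just one of the two criteria; inactive = fails both criteria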;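 note: 0% = median of neutral control wells and 100% = median of positive control wells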
Target sequence (Q61009 whole entry, looked up): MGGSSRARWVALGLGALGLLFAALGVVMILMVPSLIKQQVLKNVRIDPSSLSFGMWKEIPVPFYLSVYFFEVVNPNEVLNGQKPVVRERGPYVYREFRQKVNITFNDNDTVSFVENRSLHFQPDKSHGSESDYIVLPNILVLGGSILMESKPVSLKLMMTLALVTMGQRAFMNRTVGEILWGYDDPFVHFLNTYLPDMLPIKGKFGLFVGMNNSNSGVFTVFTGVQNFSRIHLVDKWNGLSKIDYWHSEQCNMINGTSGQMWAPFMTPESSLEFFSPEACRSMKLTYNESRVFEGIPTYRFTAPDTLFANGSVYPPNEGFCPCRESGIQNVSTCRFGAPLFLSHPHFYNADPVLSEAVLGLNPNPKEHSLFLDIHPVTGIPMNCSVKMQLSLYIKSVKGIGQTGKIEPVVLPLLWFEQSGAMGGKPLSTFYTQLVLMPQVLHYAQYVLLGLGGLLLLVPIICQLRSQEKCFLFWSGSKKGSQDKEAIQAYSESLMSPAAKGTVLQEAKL
SMARCA2 activ = increases SMARCA2 function in MMTV reporter cells | MG213 cells, MMTV-luciferase reporter, dexamethasone, overnight | activation, % at 9.1 µM | hit rate 1% among 370,000 | AID 652017; in the data active = activation above about 7.8%;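 note: 0% = vehicle wells and 100% = reference activator wells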
Vif imaging = HIV Vif inhibition. HEK293T cells, Vif self-association by quenched fluorescence, imaging, 24 h. inhibition, % at 7.49 µM. hit rate 0.35% among 340,000; in the data active = inhibition above about 50%, passing the limit was not always enough; inconclusive = no clear call, values can overlap the other calls; inactive = below about 31%
SR-BI DiI-HDL act = activators of SR-BI mediated HDL lipid uptake; CHO ldlA[mSR-BI] cells, DiI-HDL uptake fluorescence, 3 h; 100 = double the neutral-control signal; activation, % at 12.5 µM; hit rate 0.096% among 320,000; AID 504775;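 active = mean replicate activation of at least 60% and every replicate at or above 60%; inconclusive = mean or all-replicate condition met, but not both; inactive = mean below 60% and not all replicates reaching 60%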;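 note: 0% = median plate neutral-control signal and 100% = twice that signal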
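system = CHO ldlA[mSR-BI] cells, LDL receptor-null, SR-BI overexpressing | medium = Ham's F12 with 0.5% BSA, HEPES 25 mM, pH 7.4 | probe or stimulus = DiI-HDL 10 µg/mL | compound dosing = single-point compound dose | incubation = compound exposure 3 h, 37 °C | technique = DiI fluorescence, bottom read | read-out = cell-associated DiI fluorescence as measure of HDL uptake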
H9c2 TAG inh = inhibitors of triacylglycerol accumulation; H9c2 cells, Nile Red lipid (TAG) fluorescence; cells loaded with 200 µM oleic acid; hit rate 0.66% among 230,000; inhibition, % at 12.5 µM;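 active = pattern-corrected inhibition of lipid staining of at least 50% with the nuclear-stain viability signal not falling by more than 50%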;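 note: 0% = DMSO wells and 100% = triacsin C control wells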
Active calls of the source: *. Sampled rows, rich in hits. Any-hit rate of the full collection: about 2.5%.

`CC1=Nc2cc(C(=O)O)ccc2Sc2c(C)ccc(C)c21` gave SR-BI HDL uptake -40.6, SMARCA2 activ -2.9, Vif imaging 68.7*, SR-BI DiI-HDL act 40.6 and H9c2 TAG inh -10.2.
CCc1c(Cc2ccccc2)ncn1CCc1ccccc1OC was read as SMARCA2 activ -9.7.
COC(=O)[C@@]12CCCCC=C1N(CCc1ccc(Cl)cc1)C(=O)[C@H]2CC(=O)NCC12CC3CC(CC(C3)C1)C2 was read as SMARCA2 activ -2.9.
For COc1ccc(-n2c(SCC(=O)Nc3ccccc3-c3ccccc3)nnc2-c2ccccc2)cc1 the results were SMARCA2 activ -5.6.
Screening COc1cc2c(cc1NC(=O)COc1ccccc1OC)oc1ccccc12 returned SR-BI HDL uptake 32.1, SMARCA2 activ -1.1, Vif imaging 0.7 and SR-BI DiI-HDL act -32.1.
`CC(C)CCN1CC(O)=C(c2nc(-c3ccc(Cl)cc3)cs2)C1=N` gave SR-BI HDL uptake 76.1*, SMARCA2 activ 0.6, Vif imaging 3.0, SR-BI DiI-HDL act -76.1 and H9c2 TAG inh 1.8.
For CCOC(=O)c1ccc(NC(=O)c2sc3nc(N4CCOCC4)c4c(c3c2N)CCCC4)cc1 the results were SR-BI HDL uptake -0.3, SMARCA2 activ -1.5, Vif imaging -2.6 and SR-BI DiI-HDL act 0.3.
`COC(=O)c1[nH]c2c(c1C)C(=O)CC(c1ccc(C)cc1)C2` (stereo unspecified) gave SR-BI HDL uptake 35.5, SMARCA2 activ 2.5, Vif imaging 11.5, SR-BI DiI-HDL act -35.5 and H9c2 TAG inh -17.7.
`N#Cc1c(NC(=O)c2ccccc2)sc2c1CCCCC2` gave SR-BI HDL uptake 78.5*, SMARCA2 activ 5.9, Vif imaging 5.4 and SR-BI DiI-HDL act -78.5.
For O=C(Nc1cnn(Cc2ccc(F)cc2)c1)c1cc(-c2cccs2)on1 the results were SR-BI HDL uptake -22.7, Vif imaging 57.4* and SR-BI DiI-HDL act 22.7.
`O=C(N/N=C/c1ccco1)c1cc(C2CC2)nc2ccccc12` gave SMARCA2 activ -2.2.
`O=C(CSc1nnc(CCCN2C(=O)c3cccc4cccc(c34)C2=O)n1-c1ccccc1)N1CCCCC1` gave SR-BI HDL uptake 28.8, SMARCA2 activ 8.1*, Vif imaging -8.8 and SR-BI DiI-HDL act -28.8.
O=C(COc1ccccc1Cl)Nc1ccccc1C(=O)N1CCCCC1 was read as SR-BI HDL uptake -7.5, SMARCA2 activ 1.9, Vif imaging -4.6, SR-BI DiI-HDL act 7.5 and H9c2 TAG inh -8.1.
Screening NC(=S)N/N=C/c1ccc(-c2cccc([N+](=O)[O-])c2)o1 returned SR-BI HDL uptake 77.5*, SMARCA2 activ 1.6, Vif imaging 0.6, SR-BI DiI-HDL act -77.5 and H9c2 TAG inh 5.7.
Screening Cn1c(=O)n(CCc2ccccc2)c(=O)c2c1nc1n2CCCN1CCc1ccccc1 returned SR-BI HDL uptake inactive, SMARCA2 activ -0.5, Vif imaging -21.4, SR-BI DiI-HDL act 505.8* and H9c2 TAG inh -43.7.
CC(C)Sc1nc2c(c(=O)n1C)SC(C)C2 (stereo unspecified) was read as SR-BI HDL uptake -182.8, SMARCA2 activ 0.4, SR-BI DiI-HDL act 182.8* and H9c2 TAG inh -6.5.
Oc1ccc(/C=N/Nc2nc(-c3cccnc3)nc3ccccc23)c(O)c1 was read as SMARCA2 activ 0.4 and H9c2 TAG inh 29.8.
Screening Oc1ccc2[nH]cc(-c3cccs3)c2c1-c1ccccc1 returned SMARCA2 activ -3.4.
CCn1cc(Br)c(C(=O)Nc2ccc(F)cc2F)n1 was read as SR-BI HDL uptake -9.4, SMARCA2 activ -0.2, Vif imaging -15.2, SR-BI DiI-HDL act 9.4 and H9c2 TAG inh -6.4.
For COn1c(=O)c(-c2ccccc2)[n+]([O-])c2ccccc21 the results were SR-BI HDL uptake -19.6, SMARCA2 activ -0.9, Vif imaging 50.7* and SR-BI DiI-HDL act 19.6.
For CN(C)c1ncnc2c1ncn2[C@H]1CN(Cc2ccc3c(c2)OCO3)C[C@@H](CO)O1 the results were SMARCA2 activ 1.0, Vif imaging -8.0 and H9c2 TAG inh 10.6.
`COc1ccccc1CCn1cnc(-c2ccc(Cl)cc2)c1CC(C)C` gave SMARCA2 activ -7.8.
`CC(=O)c1c(C)[nH]c(C(=O)OCC(=O)Nc2cc(C(F)(F)F)ccc2N2CCOCC2)c1C` gave SR-BI HDL uptake 72.2*, SMARCA2 activ -1.3, Vif imaging -14.3, SR-BI DiI-HDL act -72.2 and H9c2 TAG inh -0.4.
Cc1cc(N2CCN(CC(C)(C)O)C[C@@H]2C)ccc1N1CCN(CC(C)(C)O)[C@H](C)C1 was read as SMARCA2 activ -1.8.
`CC(Sc1ccc(Cl)cc1)C(=O)NNC(=O)c1ccccc1O` (stereo unspecified) gave SR-BI HDL uptake 97.0*, SMARCA2 activ -0.7, Vif imaging -5.4, SR-BI DiI-HDL act -97.0 and H9c2 TAG inh 19.1.
CC(=O)c1cccc(NC(=O)c2csc3c2CCCCC3)c1 was read as SR-BI HDL uptake 50.5, SMARCA2 activ 0.2, Vif imaging -4.9, SR-BI DiI-HDL act -50.5 and H9c2 TAG inh -2.6.
C#CCN1C(=O)S/C(=C/C=C/c2ccc(N(C)C)cc2)C1=O was read as SR-BI HDL uptake 31.2, SMARCA2 activ 4.0, Vif imaging 87.4*, SR-BI DiI-HDL act -31.2 and H9c2 TAG inh -24.1.
COCCCNC(=O)C[C@H]1C[C@@]2(C(=O)OC)C(=C[C@H](C3CCCC3)O[C@@H]2C)N(Cc2ccc(Cl)cc2Cl)C1=O was read as SMARCA2 activ -3.0.
Screening O=C(Nc1ccc(-c2nc3ccc(NC(=O)c4cccs4)cc3[nH]2)cc1)c1cccs1 returned SR-BI HDL uptake 19.6, SMARCA2 activ 9.1*, Vif imaging 79.5* and SR-BI DiI-HDL act -19.6.
For CCOCCn1c(C)c(C(=O)OCC)c2cc(O)c3ccccc3c21 the results were SR-BI HDL uptake 72.6*, SMARCA2 activ 2.1, Vif imaging -2.6, SR-BI DiI-HDL act -72.6 and H9c2 TAG inh 19.7.
`O=C(C[n+]1cc(Br)cc2ccccc21)c1ccccc1` gave SR-BI HDL uptake 9.3, SMARCA2 activ -1.4, Vif imaging 54.8* and SR-BI DiI-HDL act -9.3.
CS(=O)(=O)c1cccc(OCCCN2CCC(C(O)(c3ccccc3)c3ccccc3)CC2)c1 was read as SMARCA2 activ -1.2.
For Nc1ncnc2c1ncn2[C@@H]1O[C@H](C(=O)N[C@@H](CCc2ccccc2)C(=O)O)[C@@H](O)[C@H]1O the results were SMARCA2 activ -0.9.
COc1ccc(Cl)cc1NC(=O)NC1CCCCC1 was read as SR-BI HDL uptake 19.3, SMARCA2 activ 0.8, Vif imaging -5.3, SR-BI DiI-HDL act -19.3 and H9c2 TAG inh -43.4.
Screening COc1c2c(cc3oc(=O)c4c5ccc(O)cc5oc4c13)OC(C)(C)CC2 returned SR-BI HDL uptake 89.2*, SMARCA2 activ 1.3, Vif imaging -17.3 and SR-BI DiI-HDL act -89.2.

Screening results deposited in PubChem BioAssay by several laboratories.
